An excerpt weighted towards active compounds, which were near 4.5% of everything screened.
OX1R antag-1: antagonists of human orexin 1 receptor; O43613; CHO/OX1R cells, Fluo-8 calcium fluorescence, orexin A; inhibition, % at 5 µM; 330,000 compounds, 0.43% hits;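 active means inhibition above its plate's threshold, mean inhibition of all tested compounds on the plate plus 3 SD, cut at about 37% in these data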;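 further: 0% = orexin A challenge wells and 100% = SB-334867-A antagonist wells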
GPR7 antagonist: blocks human GPR7 receptor signaling; P48145; inhibition, % at 4.4 µM; GPR7-expressing cells, fluorescence antagonist assay; 290,000 compounds, 1.1% hits; in the data active means inhibition above about 16%, passing the limit was not always enough;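 further: cells stimulated with the agonist NPW; 0% = agonist with vehicle and 100% = vehicle without agonist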
TAAR1 ag: human TAAR1 agonism; Q96RJ0; CHO RD-HGA16 TAAR1, Fluo-8 calcium fluorescence; vehicle wells 0%, saturating PEA agonist 100%; activation, % at 3 µM; 360,000 compounds, 0.99% hits; AID 624467;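 active means activation above the mean activation of all test compounds in the run plus 3 SD, cut at about 38% in these data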
Target sequence (Q96RJ0 whole entry, looked up): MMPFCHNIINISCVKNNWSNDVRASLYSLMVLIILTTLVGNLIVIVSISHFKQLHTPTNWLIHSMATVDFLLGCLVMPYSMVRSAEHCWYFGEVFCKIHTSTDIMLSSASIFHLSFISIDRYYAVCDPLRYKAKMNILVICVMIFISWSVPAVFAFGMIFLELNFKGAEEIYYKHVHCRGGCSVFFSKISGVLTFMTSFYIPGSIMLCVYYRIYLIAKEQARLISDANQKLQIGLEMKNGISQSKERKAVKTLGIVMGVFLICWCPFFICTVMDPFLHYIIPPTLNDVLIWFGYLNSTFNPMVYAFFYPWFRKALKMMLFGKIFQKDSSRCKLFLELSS
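Assay system – CHO-derived RD-HGA16 cells with stable Gα16 and human TAAR1 · Compound dosing – one-point dosing at 3 µM (nominal) · Incubation – 17-24 h seeding, 75 min 37 °C dye, 30 min RT · Measured by – kinetic Fluo-8 calcium fluorescence · Control set – DMSO vehicle as 0%, PEA at EC100 as 100% · Repeats – single well for each compound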
CHO parental Ca: counter-screen: ATP calcium response change in parental CHO cells. parental CHO-K1, ATP-induced calcium, Fluo-8 fluorescence. inhibition, % at 5.6 µM. 330,000 compounds, 0.63% hits. AID 463079;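 active means inhibition above that plate's mean sample inhibition plus 3 SD, cut at about 26% in these data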;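 further: 0% = ATP-challenged DMSO wells and 100% = DMSO wells without ATP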
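Assay system – parental CHO cells · Reagent – ATP stimulus · Detection – intracellular calcium via Fluo-8 no-wash fluorescent dye · Evaluation – percent inhibition of ATP-evoked calcium rise, normalized to controls · Controls – ATP wells versus no-ATP DMSO wells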
OX1R antag-2: antagonists of human orexin 1 receptor (OX1R); 330,000 compounds, 1.8% hits; AID 485270; OX1R-expressing cells, FRET antagonist read-out; O43613; inhibition, % at 6.6 µM; in the data active means inhibition mostly above about 38%, no sharp cut-off; inactive means mostly below about 40%;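 further: 0% = agonist challenge alone and 100% = reference antagonist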
TAAR1 antag: human TAAR1 antagonism | Q96RJ0 | CHO RD-HGA16 TAAR1, Fluo-8 calcium fluorescence, antagonist | inhibition, % at 3 µM | 360,000 compounds, 1.5% hits | AID 624466;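 active means inhibition above a per-plate cutoff, the mean inhibition of test compounds on that plate plus 3 SD, cut at about 49% in these data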;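 further: 0% = DMSO plus EC80 beta-PEA response and 100% = DMSO alone without agonist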
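test system = CHO RD-HGA16 cells bearing hTAAR1 | replication = singlicate | controls = DMSO-only wells and EC80 β-PEA-stimulated wells | reagent = EC80 β-phenethylamine stimulus | read-out basis = percent inhibition of PEA-evoked calcium signal, max/basal emission ratio | schedule = seeding 17-24 h prior, 75-min 37 °C, 30-min RT dye loading | signal = kinetic Fluo-8 calcium fluorescence measurement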
The depositor's hits bear a star; . = no result shown.

SMILES	OX1R antag-1	GPR7 antagonist	TAAR1 ag	CHO parental Ca	OX1R antag-2	TAAR1 antag
O=C(Nc1cc([N+](=O)[O-])ccc1N1CCCC1)c1ccco1	-13	-10	-1	-7	65*	-6
O=C1NC(=S)S/C1=C/c1ccc(Oc2cnccn2)cc1	3	8	2	4	29	-26
CC(=O)N1CCN(c2ccc(N3CCN(C(C)=O)[C@@H](C)C3)c(C)c2)[C@@H](C)C1	.	.	0	.	.	4
Cc1ccc2c(c1)C(=NC1CCCCC1)c1cc3ccccc3nc1-2	17	-8	0	-14	75*	-9
O=C(c1ccccn1)N1CCCC(N2CCN(c3cccc(C(F)(F)F)c3)CC2)C1 (stereo unspecified)	-42	-13	-1	-23	14	-3
O=C(N/N=C/c1cn(-c2cccs2)nc1-c1ccccc1)c1ccc(O)cc1	8	-9	0	-24	65*	26
O=C(NCC(c1ccco1)N1CCCCC1)c1ccc(S(=O)(=O)Nc2ccccc2)cc1 (stereo unspecified)	-11	.	15	-10	9	-16
CC(=O)OC[C@]1(OC(C)=O)C[C@@]23CC[C@H]4[C@@](C)(CCC[C@@]4(C)C(=O)O)[C@@H]2CC[C@@H]1C3	3	1	1	3	8	6
O=C(CSc1nnc(SCc2ccccc2)s1)N/N=C/c1c[nH]c2ccccc12	.	2	5	.	.	0
CC(C)CC(N)c1csc(Nc2ccc(C(=O)c3ccccc3)cc2)n1 (stereo unspecified)	.	.	41*	.	.	29
Fc1ccc(C2CCCCN2Cc2nc(CC3CC3)no2)cc1 (stereo unspecified)	-8	-6	11	-11	5	3
Cc1ccccc1Nc1c([N+](=O)[O-])cncc1[N+](=O)[O-]	2	-28	-1	-5	63*	-20
CC(=O)Nc1cccc(-c2csc(Nc3ccccn3)n2)c1	-10	4	4	-12	61*	-1
Cc1cc(N/N=C/c2ccc([N+](=O)[O-])o2)nc2ccccc12	25	6	12	-6	42*	34
NC1=NC(=O)/C(=C\c2cc([N+](=O)[O-])ccc2Cl)S1	-14	-9	5	4	49*	5
CCc1cc2c(-c3ccccc3)cc(=O)oc2cc1OC(C)C(C)=O (stereo unspecified)	-25	14	17	-3	9	50*
NS(=O)(=O)c1ccc(NC(=O)c2ccc3c(c2)CCCC3)cc1	-21	-8	2	-2	3	-10
Cc1cc(/C=N/n2cnnc2)c(C)n1-c1ccc(OCc2ccc(Cl)cc2Cl)cc1	53*	-2	.	45*	50	.
O=C(CSc1nc(-c2cccs2)cc(C(F)(F)F)n1)NCc1ccco1	-35	-1	5	-8	19	-15
C[C@H](CO)N1C[C@H](C)[C@@H](CN(C)C(=O)Nc2ccc3c(c2)OCO3)Oc2c(NC(=O)Nc3ccc(C(F)(F)F)cc3)cccc2C1=O	6	.	34	-7	16	80*
Cc1csc(=O)n1CCC(=O)OCC(=O)c1c(N)n(CC(C)C)c(=O)n(C)c1=O	-12	.	8	-11	12	8
Cc1ccc(-n2c(-c3ccccc3)c[n+]3c2CCc2ccccc2-3)c(C)c1	17	64*	1	54*	37	15
C=CCOC(=O)C(C#N)c1nc2ccccc2nc1N1CCN(Cc2ccccc2)CC1 (stereo unspecified)	-23	-1	21	-15	20	12
N#CC1=C(N)Oc2cc(N)ccc2C1c1cccnc1 (stereo unspecified)	-4	-11	4	4	19	-15
CCOC(=O)c1c(-c2ccccc2)oc2ccc(OC(C)=O)cc12	-2	-17	10	-9	64*	6
O=C(NCc1cccnc1)/C(=C/c1ccc(-c2cccc(C(F)(F)F)c2)o1)NC(=O)c1ccccc1	-24	-5	18	-18	15	28
CCOCCCn1c(=NC(C)=O)c(C#N)cc2c(=O)n3ccccc3nc21	1	-2	0	1	40*	-18
CCCCCNC(=O)Cn1c(=O)c2c(ncn2CC(C)C)n(Cc2ccccc2)c1=O	-35	-7	0	-16	9	-5

Screens deposited in PubChem by The Scripps Research Institute Molecular Screening Center.
